Bioassay records (PubChem BioAssay)
Only some compounds are listed: those with a hit (about 3.8% of all), similar ones and a draw of the others.
HSF1 inh: HSF1 inhibitors in luciferase reporter cells, primary screen, cell-based, NIH3T3, luminescence | activity change, negative = inhibition, % at 7.5 µM (by protocol) | 0.77% of 300,000 active | AID 2098, 2009 | NIH3T3-HGL HSE-luciferase, MG132-induced, luminescence 8 h; hits give low values;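 active = more than half of replicate wells show activity change below -50%, luminescence cut by over half; inconclusive = some wells, but at most half, below -50%; inactive = no replicate well below -50%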;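 also: luciferase reports HSF-1 transcriptional activity via heat shock element; 0% = median of DMSO wells and -100% = zero luminescence signal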
HSP90 inh: HSP90 inhibitors, primary screen, cell lysate, luminescence. 0.91% of 290,000 active. Heat shock protein HSP 90 (rabbit reticulocyte lysate; luciferase refolding). inhibition, % at 5.6 µM. Rabbit reticulocyte lysate, luciferase refolding luminescence, 3 h;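 active = inhibition above the screen-wide mean plus 3 SD, computed separately per campaign, cut at about 16% in these data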;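 also: 0% = DMSO wells and 100% = 60 µM geldanamycin wells; inhibitors lower the luminescence because luciferase stays unfolded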
Hep lipid drop: inhibitors of hepatocyte lipid droplet formation, primary screen, imaging, high-throughput imaging, BODIPY stain | AML12 mouse hepatocytes, oleate lipid droplets | inhibition, % at 6.5 µM | 0.4% of 240,000 active | AID 1656, 2009;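 active = lipid droplet intensity inhibited by at least 50%, with more than 500 cells counted; inconclusive = wells with under 300 cells, treated as cytotoxic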
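Assay system: AML12 mouse liver cells | Compound: 6.5 µM single-point dosing | Schedule: Overnight exposure | Technique: Fluorescence imaging, 20x objective, two fields per well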
NS3 helicase inh: inhibitors of HCV NS3 helicase, primary screen, biochemical, Cy5 molecular beacon fluorescence; Hepatitis C virus NS3 helicase; 0.56% of 290,000 active; NS3 helicase DNA unwinding; inhibition, % at 10.9 µM; AID 1800, 2009;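 active = inhibition above the mean of all tested compounds plus 3 SD, set per campaign, cut at about 35% in these data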;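 also: 0% = DMSO wells and 100% = thioflavine S control wells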
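Assay system – hepatitis C virus NS3 helicase domain fragment enzyme · Buffer or medium – MOPS pH 6.5, MgCl2, DTT, Tween20, BSA · Reagent – Cy5/quencher beacon DNA duplex and ATP to start · Compound – single 10.9 µM dose · Timing – 1 h at 25 °C · Technique – Cy5 beacon fluorescence read at start and 1 h · Measure – % inhibition of unwinding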
HSF1 activator: HSF-1 activators, primary screen, NIH3T3-HGL cells, MG132 stress, luminescence, single point | NIH3T3-HGL HSF-1 luciferase reporter, 8 h; 100% = twice DMSO control signal | activation, % at 9 µM | 1.7% of 300,000 active | AID 504408, 2011;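 active = mean replicate activation of at least 50% with a set share of replicates each reaching 50%; inconclusive = only one of those two conditions met; inactive = mean below 50% and too few replicates reaching it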;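 also: 0% = median of the neutral control wells and 100% = twice that signal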
Numbers without * were called inactive; ? = inconclusive; nt = no result shown.

SMILES	HSF1 inh	HSP90 inh	Hep lipid drop	NS3 helicase inh	HSF1 activator
CC(/C=C\c1ccccc1)=C/C(=O)O	-4	1	5	9	-5
O=C(CN(C(=O)c1csnn1)c1ccc(F)c(Cl)c1)NCc1ccccc1	2	-4	-2	1	-10
Cc1cc(C)nc(SCc2cn3cc(Cl)ccc3n2)n1	42	-2	28	-4	64*
O=C(NNC(=O)c1ncc(Cl)c(Cl)c1Cl)c1ccc(F)cc1	-4	-4	0	5	-5
CCN1CCN(c2ccc(S(=O)(=O)N3CCOCC3)cc2NC(=O)CCC(C)C)CC1	-6	nt	nt	nt	-9
O=C1c2ccccc2C(=O)N1CCCCN(C(=O)c1cc([N+](=O)[O-])cc([N+](=O)[O-])c1)c1ccc(Cl)cc1	14	-4	-5	-1	25
O=C(/C=C/c1ccc2c(c1)OCO2)Nc1nc(-c2ccccc2)cs1	7	0	nt	-5	13
C#CCOCCOCCOCCNc1nc(N2CCN(C(=O)C([C@@H](C)CC)n3cc(C(N)COC(=O)C(F)(F)F)nn3)CC2)nc(N2CCN(C(=O)C([C@@H](C)CC)n3cc(C(N)CC(C)C)nn3)CC2)n1 (stereo partly drawn)	-1	nt	nt	nt	7
O=C(COC(=O)CNC(=O)c1ccc(Cl)cc1Cl)NC1CCCCC1	5	-6	-19	-5	9
CC(C)NC(=O)NS(=O)(=O)c1cnccc1N1CCCCC1	27	0	1	-1	51*
CCCNC(=O)c1oc2ccc3c(c2c1C)C=CC(C)(C)O3	19	-5	18	-8	28
CCc1ccc(-c2nc(CS(=O)CC(=O)NCc3cccnc3)c(C)o2)cc1 (stereo not drawn)	-74*	-3	19	4	-78
COc1ccccc1CNC(=O)CS(=O)(=O)c1ccccc1	-7	1	4	1	-2
N#CC(=C1CCCC1)c1nc(-c2ccccc2)cs1	47	1	nt	-25	86*
O=C(c1ccc(-n2cccn2)cc1)N1CCN(c2ncccc2C(F)(F)F)CC1	-6	-4	1	-4	-8
Cn1c(=O)c(/C=C/c2ccc(F)cc2)nc2ccccc21	46	8	-44	7	60*
C/C(=N\O)c1ccc2[nH]ccc2c1	9	0	nt	-3	19
CCCCOc1ccc(NC(=O)c2cc(F)c(F)cc2Cl)cc1	8	-2	5	27	9
CC12CCC(=O)N1C(C(=O)Nc1cccc3ccccc13)CS2 (stereo not drawn)	40	nt	-6	nt	70*
O=C(c1ccc2c3n(nc2c1)-c1ccc(Cl)cc1CO3)N1CCCCC1	12	nt	nt	nt	6
Nc1nonc1N/N=C/c1c(O)ccc2ccccc12	26	4	5	10	62*
Cc1cc(N2CCCC2)c(F)cc1/C=C\[N+](=O)[O-]	160	-2	11	1	207*
CC(CCc1ccccc1)NC(=O)CN1CCSc2ccccc21 (stereo not drawn)	2	1	-3	3	3
CCc1ccc(/C=N/NC(=O)c2c[nH]c3ccccc23)s1	25	-1	13	1	58*
CCCCOC(=O)CSc1nc2ccccc2o1	-4	0	2	1	5
SMILES	HSF1 inh	HSP90 inh	Hep lipid drop	NS3 helicase inh	HSF1 activator
CCOc1ccc(N2C(=O)CC(NCC#N)C2=O)cc1 (stereo not drawn)	1	5	8	9	5
COc1ccc(/C=N/NC(=O)CN(C)S(=O)(=O)c2ccc(NC(C)=O)cc2)cc1	-60*	-5	11	2	-67
O=Cc1c(N2CCC3(CC2)OCCO3)nc2ccccn2c1=O	-3	0	-14	8	-6
O=C(C1CCC1)N1CCc2cc(S(=O)(=O)N3CCN(c4ccccn4)CC3)ccc21	25	0	1	-2	63*
CSc1cccc(NC(=O)CN(C)S(=O)(=O)c2ccccc2)c1	21	1	4	-6	67*
Clc1cccc(Cl)c1Cn1ccc(C2CC2)n1	37	0	nt	0	35
CCOc1ccc(C(=O)NCc2ccncc2)cc1OCC	-61*	-4	nt	2	-64
CC1CCN(C(=O)Nc2ccc3nsnc3c2)CC1	23	3	nt	7	57*
O=C(NC(=S)Nc1ccccc1C(F)(F)F)c1ccccc1F	31	-6	10	5	76*
COc1cccc(CNc2nc(-c3cccnc3)nc3ccccc23)c1	22	-1	10	4	69*
O=C1OC(COc2ccc(Br)cc2)CN1c1ccccc1 (stereo not drawn)	1	1	-12	-7	7
CC(C)C(C(=O)NCc1ccco1)N(CC1CCCO1)C(=O)CNS(=O)(=O)c1ccccc1 (stereo not drawn)	1	-1	-30	-2	-9
O=C(CSc1nnc(-c2ccccn2)o1)Nc1ccccc1Cl	17	-3	-6	-9	51*
COc1ccc(S(=O)(=O)N(C)c2ccc(C(=O)NCc3ccccn3)cc2)cc1	23	4	-8	-1	68*
COC(=O)C1(C(F)(F)F)C2C=CC(C2)N1S(=O)(=O)c1ccc(C)cc1 (stereo not drawn)	3	-2	-5	-6	-2
COc1ccc2c(CC(=O)N[C@@H](Cc3ccccc3)C(=O)O)cc(=O)oc2c1C	-3	5	-68	4	-8
CCC(C)N1C(=O)CN(C2CCCCCC2)C(=O)C1c1ccccc1F (stereo not drawn)	7	-3	3	-1	4
Cc1nc(SCC(=O)N2CCC(Cc3ccccc3)CC2)[nH]c(=O)c1C	1	nt	nt	nt	-11
O=C(CCCc1c[nH]c2ccccc12)NCc1ccccc1F	6	-7	25	-6	3
O=[N+]([O-])c1ccc2nc(-c3ccccc3)oc2c1	24	2	5	16	62*
O=C(NN=Cc1cccc([N+](=O)[O-])c1)c1cccc2ccccc12	-7	nt	nt	nt	-7
O=C(CSc1nc2ccccc2s1)N/N=C/c1cc([N+](=O)[O-])ccc1O	-20	0	-3	32	-21
CCN(CCS(=O)(=O)c1ccc(Cl)cc1)C(=O)Nc1ccccc1	-64*	0	2	3	-73
O=C(Cc1ccccc1)Nc1cccc(N2C(=O)C=CC2=O)c1	-62*	-5	1	-13	-70
COc1ccccc1Cc1nnc(NC(=O)C2CCN(C(=O)c3ccco3)CC2)s1	5	9	2	19	4
COC(=O)C1(Cc2ccccc2)NC(c2ccccc2C)C2C(=O)N(c3ccc4c(c3)OCO4)C(=O)C21 (stereo not drawn)	-73*	-1	41	-1	-80
